How the values were obtained:
SufBC [1] = molecular target: T1, SufBC (Thermotoga maritima, UniProt Q9X188); assay: stopped-flow ADP dissociation trapped by MDCC-ParM; assay type: binding; conditions: 50 mM Tris-HCl pH 7.5, 100 mM KCl, 5 mM MgCl2, 2 mM dithiothreitol, 20 °C
T1 sequence (Q9X188 1-246): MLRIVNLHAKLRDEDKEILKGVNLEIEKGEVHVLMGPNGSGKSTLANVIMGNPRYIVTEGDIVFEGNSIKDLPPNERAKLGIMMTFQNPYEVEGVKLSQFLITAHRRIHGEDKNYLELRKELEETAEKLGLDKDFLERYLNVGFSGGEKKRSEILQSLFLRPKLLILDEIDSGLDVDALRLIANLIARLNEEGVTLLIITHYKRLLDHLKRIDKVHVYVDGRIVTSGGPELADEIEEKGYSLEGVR
T1 sequence (Q9X189 1-464 partner): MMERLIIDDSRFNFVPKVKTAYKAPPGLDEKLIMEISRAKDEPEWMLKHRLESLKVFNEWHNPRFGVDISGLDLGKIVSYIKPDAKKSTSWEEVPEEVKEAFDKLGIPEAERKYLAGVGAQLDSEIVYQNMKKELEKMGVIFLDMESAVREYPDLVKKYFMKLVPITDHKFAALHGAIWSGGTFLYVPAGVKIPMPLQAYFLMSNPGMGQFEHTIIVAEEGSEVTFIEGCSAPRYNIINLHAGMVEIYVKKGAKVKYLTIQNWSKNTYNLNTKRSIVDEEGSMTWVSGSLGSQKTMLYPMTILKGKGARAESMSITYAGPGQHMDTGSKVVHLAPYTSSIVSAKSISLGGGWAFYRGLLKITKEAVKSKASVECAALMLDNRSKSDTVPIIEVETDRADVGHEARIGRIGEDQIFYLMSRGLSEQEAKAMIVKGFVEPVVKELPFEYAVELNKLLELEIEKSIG
How it was run: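 SufBC (13 μM) was preincubated with 4 μM ADP in one stopped-flow syringe. It was rapidly mixed with 80 or 160 μM MDCC-ParM ADP sensor, which traps ADP released from SufBC. ADP dissociation was read from the change in MDCC fluorescence over time.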

SufBC [2] = molecular target: T1, SufBC; conditions: 50 mM Tris-HCl pH 7.5, 100 mM KCl, 5 mM MgCl2, 2 mM dithiothreitol, 20 °C

rate constant (ADP dissociation) (SufBC [1])	Structure (SMILES)	single-turnover stopped-flow, MDCC-PBP and MDCC-ParM sensors (SufBC [2])
0.046 s⁻¹	Nc1ncnc2c1ncn2[C@@H]1O[C@H](COP(=O)(O)OP(=O)(O)O)[C@@H](O)[C@H]1O [ADP]	
	Nc1ncnc2c1ncn2[C@@H]1O[C@H](COP(=O)(O)OP(=O)(O)OP(=O)(O)O)[C@@H](O)[C@H]1O [ATP]	study ADP and Pi release during a single turnover of ATP hydrolysis by SufBC

From paper PMC2785155 (The Journal of Biological Chemistry, 2009)
